Published values pooled from the literature.
Compare with care: the assays were run in different laboratories.
G protein-coupled receptor 88: G protein-coupled receptor 88 (Homo sapiens, UniProt Q9GZN0)
SLCO1B3: Solute carrier organic anion transporter family member 1B3 (SLCO1B3, Homo sapiens, UniProt Q9NPD5)
Cnr2: Cannabinoid receptor 2 (Cnr2, Mus musculus, UniProt P47936)

| Structure (SMILES) | target | test | system | setting | measurement | result |
| --- | --- | --- | --- | --- | --- | --- |
| CCCCOc1ccc([C@@H](CO)C(=O)N[C@H](C)c2ccccc2)cc1 | G protein-coupled receptor 88 | cAMP, agonist, TR-FRET |  |  | EC50 | 5.13 µM |
| CC(C)(C)[C@H](NC(=O)C(F)(F)F)C(=O)N1C[C@H]2[C@@H]([C@H]1C(=O)N[C@H](C#N)C[C@@H]1CCNC1=O)C2(C)C | SLCO1B3 | transporter uptake, inhibitor |  |  | Ki | 283 µM |
| OCCCCO | Cytochrome P450 2E1 (Cyp2e1, Rattus norvegicus, UniProt P05182) | enzyme activity, inhibitor | Fischer 344 rat, liver microsomes | 30 min | IC50 | 5800 µM |
| CCCCCOc1ccc([C@@H](CO)C(=O)N[C@H](C)c2ccccc2)cc1 | G protein-coupled receptor 88 | cAMP, agonist, TR-FRET |  |  | EC50 | 3.24 µM |
| O=C[C@H](C[C@@H]1CCNC1=O)NC(=O)[C@H](CC1CCCCC1)NC(=O)c1cc2ccccc2[nH]1 | Procathepsin L (CTSL, Homo sapiens, UniProt P07711) | enzyme activity, inhibitor |  |  | IC50 | 0.00021 µM |
| O=c1[nH]c2ccccc2n1C1CCN(CCCC(c2ccc(F)cc2)c2ccc(F)cc2)CC1 | Signal transducer and activator of transcription 5B, SH2 (STAT5B, Homo sapiens, UniProt P51692) | protein-protein interaction, inhibitor, FP |  |  | IC50 | 75.1 µM |
| CCOC(=O)c1cncn1[C@H](C)c1ccccc1 | SLCO1B3 | transporter uptake, inhibitor, fluorescence | CHO | 30 min, pH 7.4 | IC50 | > 100 µM |
| CCCCCCC(C)(C)c1cc(O)c2c(c1)OC(C)(C)[C@@H]1CC=C(C)C[C@@H]21 | Cnr2 | ligand displacement, radioligand |  | cell membranes | Ki | 0.0014 µM |
| Cc1c(C(=O)c2cccc3ccccc23)c2cccc3c2n1[C@H](CN1CCOCC1)CO3 | Cnr2 | ligand displacement, radioligand |  | cell membranes | Ki | 0.0058 µM |
